Compound activity from PubChem BioAssay.
PfG6PD inh: PfG6PD enzyme inhibitors, primary screen, biochemical, fluorescence intensity, uHTS | inhibition, % at 20 µM | actives 0.78% (n = 350,000) | glucose-6-phosphate dehydrogenase-6-phosphogluconolactonase (Plasmodium falciparum 3D7) | PfGluPho enzyme, NADPH resazurin-diaphorase fluorescence;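 active means inhibition reaching at least a set limit at 20 µM in the primary screen, cut at about 59% in these data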
APJ agonist: agonists of human apelin receptor APJ, primary screen, CHO-K1 cells, PathHunter beta-arrestin, luminescence; P35414; 0% DMSO wells, 100% apelin; activation, % at 20 µM; actives 0.11% (n = 330,000);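 active means activation more than six SD over the plate average, tested at 20 µM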
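Test system – PathHunter CHO-K1 APJ (AGTRL-1) beta-arrestin reporter cells · Input – 1000 cells/well · Compound – single test compound dose, 20 µM final, 1% DMSO · Times – compound stimulation 90 min at 25 °C, detection 60 min · Technique – beta-gal luminescence · Read-out basis – APJ–arrestin association signal · Control set – negative DMSO alone, positive Apelin-13 at 10 nM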
CXCR6 block: CXCR6 receptor inhibitors, primary screen, cell-based, beta-arrestin, luminescence, CHO-K1 PathHunter, 1536-well. AID 602244, 2012. actives 0.36% (n = 360,000). inhibition, % at 20 µM; in the data active means inhibition above about 34%, passing the limit was not always enough;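 further: antagonist mode with CXCL16 agonist at 10 nM final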
APJ antagonist: antagonists of human apelin receptor APJ, primary screen, CHO-K1 cells, beta-arrestin complementation, luminescence; P35414; inhibition, % at 20 µM; actives 0.32% (n = 330,000);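 active means inhibition above about 40% at 20 µM, limit read from the data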;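 further: cells challenged with 10 nM apelin-13 agonist together with compound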
CCR6 antag: CCR6 receptor antagonists, primary screen, cell-based, CHO-K1, luminescence, beta-arrestin, uHTS | CHO-K1 CCR6 PathHunter beta-arrestin, CCL20-stimulated | inhibition, % at 20 µM | actives 0.49% (n = 340,000);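 active means compounds whose inhibition of the agonist-driven luminescence signal at 20 µM reaches about 50%, limit read from the data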;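 further: cells stimulated with CCL20 at 14 nM final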
Target sequence (P51684 whole entry, looked up): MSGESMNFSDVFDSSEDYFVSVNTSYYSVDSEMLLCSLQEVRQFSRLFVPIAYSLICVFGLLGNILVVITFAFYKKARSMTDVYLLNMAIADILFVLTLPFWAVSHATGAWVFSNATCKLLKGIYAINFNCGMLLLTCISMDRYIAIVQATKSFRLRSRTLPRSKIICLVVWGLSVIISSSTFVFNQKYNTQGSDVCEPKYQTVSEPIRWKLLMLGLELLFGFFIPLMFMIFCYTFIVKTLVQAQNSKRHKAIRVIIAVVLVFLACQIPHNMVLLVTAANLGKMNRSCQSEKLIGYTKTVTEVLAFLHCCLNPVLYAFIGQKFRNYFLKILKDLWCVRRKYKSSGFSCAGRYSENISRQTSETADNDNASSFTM
Beta2AR agonist: beta2AR agonists driving receptor internalization, primary screen, cell-based, FAP fluorogen, flow cytometry; Beta-2 adrenergic receptor (Homo sapiens), P07550; Am2.2-beta2AR cells; response, % (test concentration not listed); actives 0.43% (n = 340,000);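 active means response above a set limit, near 3 SD of response in nonfluorescent compounds, cut at about 42% in these data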
Hits are given with their value; – = inactive; · = no result shown. This is a sample that favours compounds with a hit; in the whole collection about 1.7% have one here.

SMILES	PfG6PD inh	APJ agonist	CXCR6 block	APJ antagonist	CCR6 antag	Beta2AR agonist
O=[N+]([O-])c1ccc(S(=O)Cc2ccccc2)c([N+](=O)[O-])c1 (stereo unspecified)	–	·	92	·	102	49
CC(=O)n1cc(C(C[N+](=O)[O-])SCCN)c2ccccc21 (stereo unspecified)	–	–	–	–	60	76
CCc1nc2c(OCCC3CCCCC3)cccn2c1N(C)C(=O)C1CC1	·	·	–	·	·	·
COc1ccc(-c2nn(-c3ccccc3)cc2/C=C/C(=O)N2CCN(c3ccccn3)CC2)cc1	–	–	–	–	–	55
COc1cc2c(O)c3c(c(-c4ccc5c(c4)OCO5)c2cc1OC)C(=O)OC3	–	–	–	–	–	44.9
CC1(C(=O)Nc2ccc(Cl)c(Cl)c2)CCN1C(=O)CC1CCCC1 (stereo unspecified)	·	·	–	·	·	·
CCOC(=O)c1cnc2ccc(C(=O)OC)cc2c1NCCCN1CCOCC1	–	–	–	–	–	–
CC(=O)/C(=C/c1ccccc1)C(=O)Nc1ccccc1C	–	–	–	–	–	43
COc1ccc(C2c3ccc4ccccc4c3Oc3ncn(CCN(C)C)c(=N)c32)cc1 (stereo unspecified)	–	–	–	–	–	–
Cc1ccc(N=C2C(=O)Nc3ccccc32)cc1C	–	–	–	–	52	–
COc1ccc(C(=O)/C=C/C(=O)N(Cc2ccccc2OC)C(C(=O)NC2CCCCC2)c2ccncc2)c(O)c1 (stereo unspecified)	–	–	–	–	–	–
O=C(c1ccco1)N1CCN(C(=O)c2ccccc2NS(=O)(=O)c2ccc(F)cc2)CC1	–	–	–	–	–	–
CCNC(=O)/C(C#N)=C/c1c(N2CCOCC2)nc2ccccn2c1=O	–	–	–	–	–	47
CC(C)(C)C(=O)Nc1ncc(C(F)(F)F)cc1Cl	–	–	–	–	–	–
CCOc1cc(/C=C2\CCn3c2nc2cc(Cl)ccc2c3=O)ccc1O	–	–	–	–	–	–
Cc1ccccc1-n1c(=O)n(Cc2ccccc2)c(=O)c2[nH]cnc21	–	–	–	–	–	–
Cc1ccc(CNC(=O)Cn2cnc(S(=O)(=O)N3CCC(C)CC3)c2)o1	–	–	–	–	–	–
COc1ccc(C(=O)/C=C/C(=O)N(CC(=O)NC2CCCCC2)Cc2ccccc2)c(O)c1	–	·	71	·	97	111
COC(=O)c1ccc(CN2CCC(Oc3cccc(C(=O)N4CCCC4)c3)CC2)cc1	–	–	–	–	–	–
O=[N+]([O-])c1ccc(NN=Cc2cccc([N+](=O)[O-])c2)cc1	–	·	–	·	–	–
O=C(N=Nc1c(O)[nH]c2ccc(Cl)cc12)c1cc(-c2cccs2)nc2ccccc12	–	·	–	·	–	47
COc1cc(/C=N/N=C2/C(=O)Nc3ccccc32)cc(OC)c1O	–	–	–	–	61	–
O=[N+]([O-])c1ccc(C(=S)N2CCN(c3ccc(F)cc3)CC2)cc1	–	–	–	–	–	–
O=C(N/N=C1\CCCc2c1[nH]c1ccc(Cl)cc21)c1ccncc1	–	–	–	–	–	45
Cc1ccccc1/C=C/C(=O)c1ccc([N+](=O)[O-])o1	80	–	·	–	–	·
SMILES	PfG6PD inh	APJ agonist	CXCR6 block	APJ antagonist	CCR6 antag	Beta2AR agonist
Cc1ccc(CSCC(=O)N(CCC(C)C)c2c(N)n(Cc3ccccc3)c(=O)[nH]c2=O)cc1	–	–	–	–	–	–
Cc1cc(=O)oc2cc(O)cc(OCc3ccccc3)c12	–	·	–	·	–	–
CCOC(=O)c1c(C)[nH]c(C(=O)COC(=O)/C=C/c2ccc3c(c2)OCO3)c1C	–	–	–	–	–	53
COc1cccc(OC)c1-c1nn2c(-c3cc(-c4ccccc4)n[nH]3)nnc2s1	–	–	–	–	–	100
CCN(Cc1ccncc1)C(=O)c1cccc(S(=O)(=O)N2CCCCC2)c1	–	–	–	–	–	–
Oc1csc(Cc2nc(-c3ccc4ccccc4c3)cs2)n1	–	–	–	–	56	–
O=Cc1ccc(Sc2nnc(-c3ccccc3)o2)c([N+](=O)[O-])c1	94	–	–	–	–	–
COc1ccc(-n2nnc3c(SC(C(C)=O)C(=O)N(C)C)ncnc32)cc1 (stereo unspecified)	64	–	–	–	–	–
Cc1[nH]c2ccccc2c1C(C#N)(C#N)C1C(=O)c2ccccc2C1=O	122	–	43	–	–	–
CC(=O)c1ccc(Nc2ccc([N+](=O)[O-])c3nonc23)cc1	–	–	–	–	–	–
Cc1ccc(S(=O)(=O)N2CCC(=O)N([C@H](COCc3ccc(C(F)(F)F)cc3)C(C)C)CC2)cc1	·	·	–	·	·	·
CCCCNc1ccc(C(CC(N)=O)NC(=O)Cc2cccc3ccccc23)cc1[N+](=O)[O-] (stereo unspecified)	–	–	–	–	–	–
COc1ccc(CN2C(=O)C(Cc3ccccc3)Nc3ncnc(N4CCCCC4)c32)cc1 (stereo unspecified)	–	–	–	–	–	–
c1ccc(CCNc2ccnc3cc4ccccc4cc23)cc1	–	·	–	·	–	81
CC(NC(=O)NC(=O)c1cccc(Cl)c1)c1ccccc1 (stereo unspecified)	–	–	–	–	–	–
Cc1ccc2[nH]c3c(=O)n(CC(=O)NCc4ccco4)ncc3c2c1	–	–	–	–	–	–
Cn1c(N)c(C(=O)c2cc(-c3ccccn3)nc3ccccc23)c(=O)[nH]c1=O	–	–	–	55.7	–	–
CC1(NS(=O)(=O)c2ccc(Cl)s2)CCS(=O)(=O)C1 (stereo unspecified)	–	–	–	–	–	–
NC(N)=N/N=C/c1ccc(OCc2ccccc2Cl)cc1	–	–	–	–	–	53
CCCCCCN1C=C/C(=C\C=C(C#N)C#N)c2ccccc21	–	–	61	65	77	–
O=Cc1ccc2noc(-c3ccc(F)cc3)c2c1	–	–	–	–	–	46
Cc1ccc(OCC(=O)Nc2cccc(S(=O)(=O)N3CCCCCC3)c2)cc1C	–	–	–	–	–	–
COc1cc2c(OC(C)=O)c3c(c(-c4ccc5c(c4)OCO5)c2cc1OC)C(=O)OC3	–	–	–	–	–	58.7
N#C/C(=C\c1cccs1)C(=O)c1ccccc1Cl	–	–	·	–	–	54
O=c1c2c3nc4ccccc4nc3n(-c3ccc4c(c3)OCCO4)c2ncn1C1CCCC1	–	–	–	–	–	53
COc1cccc(/C=N/NC(=O)CCC(=O)Nc2ccc(Br)cc2)c1	–	–	–	–	–	–
CC(C(=O)NCc1cccnc1)c1ccc([N+](=O)[O-])cc1 (stereo unspecified)	–	–	–	–	–	–
COc1ccccc1C(=O)NC(=O)COC(=O)c1cnccn1	–	·	–	·	·	·
O=c1c2ccc(Cl)cc2nc(-c2ccc([N+](=O)[O-])cc2)n1O	–	–	–	–	–	–
